Only some compounds are listed: those with a hit (about 6.4% of all), similar ones and a draw of the others.
EBV gp42 block: Epstein-Barr virus gp42 inhibitors, primary screen, biochemical, uHTS, fluorescence polarization; 220,000 tested, 0.42% active; inhibition, % (tested at 21.74 µM); AID 1085, 2008; Fluorescence polarization binding assay, mP read-out; in the data active = inhibition above about 50%
Target sequence (Q1HVG2 whole entry, looked up): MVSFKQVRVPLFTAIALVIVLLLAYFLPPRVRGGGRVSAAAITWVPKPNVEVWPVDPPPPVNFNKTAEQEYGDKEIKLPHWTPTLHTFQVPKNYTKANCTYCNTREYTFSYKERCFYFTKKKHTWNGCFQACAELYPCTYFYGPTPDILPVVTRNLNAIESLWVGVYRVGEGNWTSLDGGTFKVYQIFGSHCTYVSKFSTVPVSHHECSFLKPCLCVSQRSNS
TbMetRS inhib: T. brucei MetRS inhibitors, primary screen, biochemical, luminescence; purified T. brucei MetRS, ATP depletion, Kinase-Glo luminescence; inhibition, % at 11.9 µM; 360,000 tested, 0.4% active;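 active = inhibition above a per-plate cutoff of the control wells' mean inhibition plus 3 SD, cut at about 5.5% in these data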;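 also: 0% = DMSO wells median and 100% = median of wells with control inhibitor compound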
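Measured by: Kinase-Glo luciferase luminescence reporting remaining unconsumed ATP. Material: purified T. brucei MetRS enzyme. Doses: 11.9 µM compound single dose, 0.9% DMSO. Medium: HEPES buffer containing pyrophosphatase, BSA, spermine, DTT. Times: 15 min preincubation, 2 h reaction, all 25 °C. Reagent: methionine, ATP and bulk E. coli tRNA.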
MPTP block: mitochondrial permeability transition pore inhibitors, primary screen, biochemical, isolated mouse mitochondria, absorbance. inhibition, % at 10 µM. Ca2+ swelling absorbance, 30 min. 360,000 tested, 1.4% active;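 active = inhibition of 50% or more, scaled per plate between neutral and stimulator controls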;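 also: 0% = DMSO wells given calcium and 100% = 1 mM EGTA wells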
CHOP inhibitor: inhibitors of CHOP promoter induction, primary screen, cell-based, unfolded protein response, luciferase reporter. inhibition, % at 10 µM. 220,000 tested, 3.8% active. CHO-K1 CHOP-promoter luciferase, tunicamycin-induced, 15-18 h;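 active = compounds that reduced the stress-induced luciferase reporter signal by more than about 70% of percent inhibition, limit read from the data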;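 also: 0% = tunicamycin plus vehicle and 100% = wells without tunicamycin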
WT yeast gro inh: growth inhibition of WT strain, primary screen, mitochondrial fusion inhibitor project, WT and mutant strains, chemical genetic; mitochondrial fusion phenotypic screen; inhibition, % at 10 µM; 190,000 tested, 2.1% active; AID 1362, 2008; in the data active = inhibition above about 58%; tested in S. cerevisiae
NR3A LBD binder: binders of NR3A ligand-binding domain, primary screen, biophysical, differential scanning fluorimetry, uHTS. Glutamate receptor ionotropic, NMDA 3A (GRIN3A) ligand-binding domain. NR3A LBD differential scanning fluorimetry, Tm shift; 0% = protein alone, 100% = glycine-bound protein. AID 1259313, 2017. Tm shift relative to glycine control, % at 25 µM. 340,000 tested, 2.5% active;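 active = melting temperature shift of at least 10% of the positive control shift, at one fixed dose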
The depositor's hits bear a star; · = not tested or not shown.

SMILES	EBV gp42 block	TbMetRS inhib	MPTP block	CHOP inhibitor	WT yeast gro inh	NR3A LBD binder
CC(=O)Nc1ccc(-c2csc(Nc3cc(C)ccn3)n2)cc1	2	-1	0	9	38	25*
Cc1cc(C)n2nc(C(=O)OCC(=O)Nc3cc(Cl)ccc3C)nc2n1	·	-1	-1	·	·	6
CC(=O)c1ccc(NC(=O)N[C@@H](CC(C)C)C(=O)O)cc1	3	0	-2	72*	-10	3
CCN1C(=O)C(=O)N(CC(=O)c2cc(C)n(C3CC3)c2C)C1=O	·	0	-1	·	·	-1
CCN(CC)S(=O)(=O)c1cccc(-c2n[nH]c(=S)n2/N=C/c2ccc(Br)cc2)c1	-22	-1	17	90*	12	22*
CCOC(=O)c1ccc(NC(=O)c2ccc(NC(=O)c3ccccc3)cc2)cc1	-24	-1	2	-9	16	30*
CCOC(=O)C[C@H]1c2ccccc2S(=O)(=O)N1Cc1ccc(Cl)cc1	·	0	0	·	·	13*
CN1CCC(OC(c2ccccc2)c2ccccc2)CC1	8	-1	1	-4	-1	-1
CCn1ncc(/C=C2/SC(=S)NC2=O)c1C	6	0	1	-23	-3	12*
Nc1nonc1-n1nnc(C(=O)N/N=C/c2ccc(OCc3cccc(Cl)c3)cc2)c1CN1CCCCC1	·	0	3	·	·	-4
O=C(C1CC1c1ccccc1)N1CCN(c2cccc(Cl)c2)CC1 (stereo not drawn)	7	-1	4	37	77*	2
COc1ccc(CCNCc2ccccc2N2CCCC2)cc1	·	-1	1	·	·	-4
CCC(=O)Oc1c(S(=O)(=O)c2ccc(C)cc2)c(C)nn1C(C)(C)C	0	0	0	46	7	15*
CC(C)Nc1ncnc2c1cnn2-c1ccc(Cl)cc1	-6	1	30	75*	-16	-5
Cc1onc(-c2ccccc2)c1C(=O)Nc1ccc(S(=O)(=O)NC2=NCCCCC2)cc1	-20	0	0	-3	-8	0
CC1(c2nnc(Cc3ccccc3)o2)CC(c2ccc(C#N)cc2)=NO1 (stereo not drawn)	·	-1	0	·	·	0
Cc1ccc2nc(SCC(=O)NCc3cccs3)[nH]c2c1	-9	3	-4	-1	4	0
COC/C=C/C1=CC2=CC(=O)C(C)(OC(=O)c3cnc4ccccc4n3)C(=O)C2=CN1CCN1CCOCC1 (stereo not drawn)	-10	0	2	11	·	0
O=c1c(Cc2ccc(F)cc2)c(O)ccn1Cc1ccc(Cl)cc1Cl	-10	-1	6	83*	12	-16
COc1cccc(Cn2c(=O)sc3ccccc3c2=O)c1	-6	0	1	9	4	0
Cc1c(C#N)c(=O)oc2ccc3ccccc3c12	-14	0	3	17	18	1
COC(=O)C1=C(O)C(C(=O)OC)C(c2ccc(C)cc2)C(C#N)(C#N)C1c1ccc(C)cc1 (stereo not drawn)	7	0	-2	42	67*	-1
CCCCn1c(N)c(N(CCOC)C(=O)c2ccc(C)c(S(=O)(=O)N3CCOCC3)c2)c(=O)[nH]c1=O	·	0	-2	·	·	1
Cc1nn(-c2ccccc2)c(Cl)c1C(=O)N1CCN(c2ncnc3c2cnn3-c2ccccc2)CC1	1	-1	21	92*	38	-1
O=C(Nc1ccc(OCc2ccccc2)cc1)c1cccs1	·	-1	1	·	·	25*
Cc1cccc(CS(=O)(=O)c2nnc([C@H](Cc3ccccc3)NC(=O)OC(C)(C)C)o2)c1	-16	-1	1	115*	47	1
OC12CCCCC1C(c1ccc3c(c1)OCO3)N(Cc1ccc(F)cc1)CC2 (stereo not drawn)	0	-1	1	90*	-4	-3

Screens as filed in PubChem.
